# ChEMBL document CHEMBL1152584, “Synthesis of heteroaromatic tropeines and heterogeneous binding to glycine receptors” (Bioorg Med Chem, 2009)
# pIC50: −log10 of the molar value.
# Assays:
# [1] = target: T1, Glycine receptor subunit alpha-1 (Rattus norvegicus, UniProt P07727); assay: Displacement of [3H]strychnine from GlyR in Wistar rat spinal cord by scintillation spectrometry
# T1 sequence (P07727 whole entry): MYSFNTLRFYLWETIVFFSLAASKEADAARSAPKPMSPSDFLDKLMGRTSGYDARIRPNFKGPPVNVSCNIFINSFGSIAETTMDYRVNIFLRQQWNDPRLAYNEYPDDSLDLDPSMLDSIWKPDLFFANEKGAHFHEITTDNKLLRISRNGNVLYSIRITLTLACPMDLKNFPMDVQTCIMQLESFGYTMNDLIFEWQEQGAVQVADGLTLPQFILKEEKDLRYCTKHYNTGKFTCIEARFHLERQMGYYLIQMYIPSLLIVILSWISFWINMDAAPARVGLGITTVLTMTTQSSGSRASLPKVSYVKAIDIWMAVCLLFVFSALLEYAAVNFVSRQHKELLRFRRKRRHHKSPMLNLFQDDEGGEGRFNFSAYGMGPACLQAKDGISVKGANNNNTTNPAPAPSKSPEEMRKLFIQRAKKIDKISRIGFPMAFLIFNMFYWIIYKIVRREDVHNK
# In short: (§1)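 Duplicate aliquots filtered, washed with ice-cold buffer, counted by scintillation. Nonspecific binding defined with 2 mM glycine. IC50 and Hill slope from nonlinear sigmoidal fitting. Two-site fits used pooled data, chosen by F test.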
# [2] = target: T2, Glycine receptor subunit alpha-1 (Rattus norvegicus) (UniProt P07727); assay: Selectivity ratio of IC50 for GlyR low affinity site to IC50 for GlyR high affinity site in Wistar rat spinal cord
# T2 sequence (whole entry): T1 sequence (P07727 whole entry)
# [3] = target: T3, 5-hydroxytryptamine receptor 3A (Rattus norvegicus, UniProt P35563); assay: Displacement of [3H]granisectron from 5HT3 receptor in Wistar rat forebrain
# T3 sequence (P35563 whole entry): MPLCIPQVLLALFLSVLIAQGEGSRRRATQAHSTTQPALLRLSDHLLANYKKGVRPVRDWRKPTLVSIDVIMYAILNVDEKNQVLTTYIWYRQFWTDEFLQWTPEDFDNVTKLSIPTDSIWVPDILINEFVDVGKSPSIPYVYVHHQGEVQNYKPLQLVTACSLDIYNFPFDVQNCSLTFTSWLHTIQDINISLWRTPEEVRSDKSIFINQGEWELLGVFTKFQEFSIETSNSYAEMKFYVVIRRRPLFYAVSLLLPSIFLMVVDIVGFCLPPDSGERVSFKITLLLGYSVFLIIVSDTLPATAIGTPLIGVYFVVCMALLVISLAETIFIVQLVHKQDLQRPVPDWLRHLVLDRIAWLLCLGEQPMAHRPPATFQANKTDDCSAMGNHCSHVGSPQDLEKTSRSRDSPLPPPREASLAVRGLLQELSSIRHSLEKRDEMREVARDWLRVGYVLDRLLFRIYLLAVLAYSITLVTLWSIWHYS
# In short: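 Crude membranes from male rat forebrain (cortex + hippocampus), homogenized in 10 mM HEPES/140 mM NaCl pH 7.5, centrifuged, washed, frozen; thawed and spun before use. Incubated with 0.2 nM [3H]granisetron at 0 °C for 2.5 h. Nonspecific binding defined with 10 µM granisetron.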
# [4] = target: T1, Glycine receptor subunit alpha-1; assay: Displacement of [3H]strychnine from GlyR high affinity site in Wistar rat spinal cord by scintillation spectrometry; in short: as §1
# [5] = target: T1, Glycine receptor subunit alpha-1; assay: Displacement of [3H]strychnine from GlyR low affinity site in Wistar rat spinal cord by scintillation spectrometry; in short: as §1
# [6] = target: T1, Glycine receptor subunit alpha-1; assay: Displacement of [3H]strychnine from GlyR in Wistar rat spinal cord by scintillation spectrometry in presence of 10 uM glycine; in short: as §1
# [7] = target: T1, Glycine receptor subunit alpha-1; assay: Displacement of [3H]strychnine from GlyR high affinity site in Wistar rat spinal cord by scintillation spectrometry in presence of 10 uM glycine; in short: as §1
# [8] = target: T1, Glycine receptor subunit alpha-1; assay: Displacement of [3H]strychnine from GlyR low affinity site in Wistar rat spinal cord by scintillation spectrometry in presence of 10 uM glycine; in short: as §1
Compound,pIC50 [1],Ratio IC50 [2],pIC50 [3],pIC50 [4],pIC50 [5],pIC50 [6],pIC50 [7],pIC50 [8]
O=C(O[C@H]1C[C@H]2CC[C@@H](C1)N2)c1cnc2ccccc2c1,6.78,1,,,,,,
O=C(O[C@H]1C[C@H]2CC[C@@H](C1)N2)c1cc2ccccc2[nH]1,6.63,1,7.49,,,,,
CN1[C@@H]2CC[C@H]1C[C@@H](OC(=O)c1cc3ccccc3n1C)C2,5.80,240,7.74,7.99,5.62,,,
CN1[C@@H]2CC[C@H]1C[C@@H](OC(=O)c1cccs1)C2,5.72,47,,7.05,5.37,,,
O=C(O[C@H]1C[C@H]2CC[C@@H](C1)N2)c1ccco1,7.10,1,,,,,,
CN1[C@@H]2CC[C@H]1C[C@@H](OC(=O)c1cnc3ccccc3c1)C2,5.72,76,,7.14,5.26,,,
CN1[C@@H]2CC[C@H]1C[C@H](OC(=O)c1cc3ccccc3[nH]1)C2,5.33,133,,7.22,5.10,,,
CN1[C@@H]2CC[C@H]1C[C@@H](OC(=O)c1cccn1C)C2,5.12,> 1,,,,,,
CN1[C@@H]2CC[C@H]1C[C@@H](OC(=O)c1ccc[nH]1)C2,4.95,615,,7.47,4.68,,,
Cn1c(C(=O)O[C@H]2C[C@H]3CC[C@@H](C2)N3)cc2ccccc21,7.47,11,7.60,7.94,6.90,7.15,8.97,6.87
CN1[C@@H]2CC[C@H]1C[C@@H](OC(=O)c1ccco1)C2,5.25,200,,7.30,5.00,,,
O=C(O[C@H]1C[C@H]2CC[C@@H](C1)N2)c1cccs1,7.38,1,,,,,,
CN1[C@@H]2CC[C@H]1C[C@@H](OC(=O)c1cccnc1)C2,5.37,390,,7.23,4.64,,,
O=C(O[C@H]1C[C@H]2CC[C@@H](C1)N2)c1ccc[nH]1,6.89,1,,,,,,
O=C(O[C@H]1C[C@H]2CC[C@@H](C1)N2)c1cccnc1,7.00,1,,,,,,
